Here are results for 35 molecules from ChEMBL document CHEMBL1142883, “New polyamine-sensitive inhibitors of the NMDA receptor: syntheses and pharmacological evaluation” (Eur J Med Chem, 2007).

Test [1] addresses Glutamate NMDA receptor. Kind of test: Displacement of [3H]MK-801 from rat brain NMDA receptor. Put shortly: (§1)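 [³H]MK-801 at 5 nM is bound to rat brain membranes, with the co-agonists glutamic acid and glycine added. Incubation lasts 2 h, close to equilibrium. Nonspecific binding is binding to closed channels: no glutamate or glycine, with D-APV and 5,7-DCKA added. The standard buffer is 50 mM Tris, switched to 10 mM Tris for buffer-sensitive inhibition. Replicate counts are given per value.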

For test [2], the target named is Glutamate NMDA receptor. The experiment in a line: Displacement of [3H]MK-801 from NMDA receptor in rat brain in presence of 100 uM spermine. It counts as tissue-based. Summed up: as §1
The target of test [3] is Glutamate NMDA receptor. Kind of test: Displacement of [3H]MK801 from rat brain NMDA receptor in presence of 30 uM spermine. Summed up:
as §1

Test [4] concerns the target Glutamate NMDA receptor. The experiment in a line: Stimulation of [3H]MK-801 binding to rat brain NMDA receptor. Summed up:
as §1

As for `Cc1cc(CCCCN)sc1CCCCCCCCN`, on Glutamate NMDA receptor [1], the IC50 was determined as 1.62 µM. In addition, on Glutamate NMDA receptor [2], the spermine attenuation ratio turned out to be 3.9.

As to `CCc1cc(CCCCN)sc1CCCCCCCCN`, the IC50 at Glutamate NMDA receptor [1] came out at 3.23 µM. Further, the spermine attenuation ratio on Glutamate NMDA receptor [2] came to 2.67.

`NCCCCCCCCc1ccc(CCCCN)s1` displayed an IC50 on Glutamate NMDA receptor [1] of 0.54 µM. The values for the spermine attenuation ratio on Glutamate NMDA receptor [2] and on Glutamate NMDA receptor [3] were 8.84 and 15.1, respectively.

Take `NCCCCc1ccc(CCCCN(CC[C@@H](N)Cc2ccccc2)Cc2ccccc2)s1`: the IC50 at Glutamate NMDA receptor [1] was 9.62 µM. For the same molecule, the spermine attenuation ratio at Glutamate NMDA receptor [3] turned out to be 1.66.

In the case of `NCCCCCCCCc1ccc(CC2CCNCC2)s1`, the IC50 at Glutamate NMDA receptor [1] was found to be 0.63 µM. In addition, the spermine attenuation ratio at Glutamate NMDA receptor [2] is 9.07.

For the molecule `NCCCCCCCCCCCCCCN`, the IC50 at Glutamate NMDA receptor [1] worked out at 5.28 µM. Besides, the spermine attenuation ratio at Glutamate NMDA receptor [2] was found to be 6.94.

For the molecule `CNCCCCCCCCc1ccc(CC2CCNCC2)s1`, the IC50 at Glutamate NMDA receptor [1] was 2.48 µM. Moreover, the spermine attenuation ratio on Glutamate NMDA receptor [2] came out at 8.58.

With `NCCCCC#CCCCCCCCCN`, the IC50 at Glutamate NMDA receptor [1] was determined as 6.73 µM. The spermine attenuation ratio at Glutamate NMDA receptor [2] was 5.38.

In the case of `NCCCCCCCCc1ccc(CCCCN)cc1`, on Glutamate NMDA receptor [1], the IC50 was determined as 0.87 µM. For the same molecule, the spermine attenuation ratio at Glutamate NMDA receptor [2] was determined as 7.95.

Turning to `Cc1cc(CCCCCCCCN)sc1CCCCN`, the IC50 on Glutamate NMDA receptor [1] stood at 1.08 µM. Also, the spermine attenuation ratio at Glutamate NMDA receptor [2] was found to be 4.07.

As for `CN(C)CCCCCCCCc1ccc(CC2CCNCC2)s1`, the IC50 on Glutamate NMDA receptor [1] is 15.2 µM. The spermine attenuation ratio at Glutamate NMDA receptor [2] is 7.67.

`NCCCCc1ccc(Cc2ccc(CCCCN)s2)s1`: the IC50 on Glutamate NMDA receptor [1] is 1.76 µM. Moreover, on Glutamate NMDA receptor [3], the spermine attenuation ratio is 16.8.

For `N=C(N)NCCCCCCc1ccc(CCNC(=N)N)s1`, on Glutamate NMDA receptor [1], the IC50 amounted to 1.04 µM. Besides, the spermine attenuation ratio on Glutamate NMDA receptor [3] is 23.4.

With `N=C(N)NCCCCCCCCc1ccc(CCCNC(=N)N)s1`, at Glutamate NMDA receptor [1], the IC50 was determined as 0.31 µM. Besides, the spermine attenuation ratio at Glutamate NMDA receptor [3] is 6.29.

Turning to `N=C(N)NCCCCCCCCc1ccc(CCCCNC(=N)N)s1`, on Glutamate NMDA receptor [1], the IC50 came out at 0.77 µM. Besides, the spermine attenuation ratio on Glutamate NMDA receptor [3] amounted to 3.95.

As for `CNCCCCCCCCc1ccc(CCCCNC)s1`, the IC50 on Glutamate NMDA receptor [1] is 5.3 µM. Besides, the spermine attenuation ratio on Glutamate NMDA receptor [2] is 7.7.

In the case of `CN(C)CCCCCCCCc1ccc(CCCCN(C)C)s1`, the IC50 on Glutamate NMDA receptor [1] stood at 358 µM. Also, the spermine attenuation ratio on Glutamate NMDA receptor [2] was found to be 2.79.

In turn, `CCCNCCCCCCCCc1ccc(CCCCNCCC)s1` showed an IC50 at Glutamate NMDA receptor [1] of 114 µM. Besides, the spermine attenuation ratio on Glutamate NMDA receptor [2] came to 2.98.

As to `C=CCNCCCCCCCCc1ccc(CCCCNCC=C)s1`, the IC50 on Glutamate NMDA receptor [1] amounted to 13.3 µM. Moreover, the spermine attenuation ratio at Glutamate NMDA receptor [2] is 6.57.

On Glutamate NMDA receptor [1], `c1ccc(CNCCCCCCCCc2ccc(CCCCNCc3ccccc3)s2)cc1` displayed an IC50 of 8.67 µM. Besides, at Glutamate NMDA receptor [2], the spermine attenuation ratio came to 0.98.

At Glutamate NMDA receptor [1], `NCCCCc1ccc(CCOCCOCCN)s1` came in with an IC50 of 4.2 µM. Also, the spermine attenuation ratio at Glutamate NMDA receptor [3] is 16.8.

For the molecule `NCCCCc1ccc(CCNC(=O)CNC(=O)CN)s1`, the IC50 on Glutamate NMDA receptor [1] was 111 µM. The spermine attenuation ratio at Glutamate NMDA receptor [3] was found to be 5.48.

`NCCCCc1ccc(CCCCNCCCN)s1`: the IC50 on Glutamate NMDA receptor [1] turned out to be 5.2 µM. Besides, the spermine attenuation ratio at Glutamate NMDA receptor [3] amounted to 29.

`NCCCCc1ccc(CCNCCNCCN)s1` displayed an IC50 on Glutamate NMDA receptor [1] of 282 µM. This molecule also came in with an EC50 on Glutamate NMDA receptor [4] of 1.9 µM.

As for `CC(N)CC(=O)NCCCCc1ccc(CCCCN)s1` (stereo unspecified), the IC50 on Glutamate NMDA receptor [1] was determined as 2.21 µM. In addition, at Glutamate NMDA receptor [3], the spermine attenuation ratio was found to be 65.4.

For `CC(CN)C(=O)NCCCCc1ccc(CCCCN)s1` (stereo unspecified), the IC50 at Glutamate NMDA receptor [1] worked out at 24.7 µM. The spermine attenuation ratio at Glutamate NMDA receptor [3] was 10.3.

Molecule `NCCCCc1ccc(CCCCNC(=O)C(CN)c2ccccc2)s1` (stereo unspecified) displayed an IC50 at Glutamate NMDA receptor [1] of 11.7 µM. The spermine attenuation ratio on Glutamate NMDA receptor [3] came to 10.1.

`NCCCCc1ccc(CCCCN(Cc2ccccc2)C(=O)C[C@@H](N)Cc2ccccc2)s1` showed a concentration for half-maximal inhibition (IC50) on Glutamate NMDA receptor [1] of 13.4 µM. Further, on Glutamate NMDA receptor [3], the spermine attenuation ratio is 1.71.

Regarding `NCCCCc1ccc(CCCCNC(=O)CC(N)c2ccccc2)s1` (stereo unspecified), the concentration for half-maximal inhibition (IC50) at Glutamate NMDA receptor [1] came to 6.81 µM. In addition, at Glutamate NMDA receptor [3], the spermine attenuation ratio worked out at 15.

At Glutamate NMDA receptor [1], `NCCCCCCCCc1ccc(CCCN)s1` yielded an IC50 of 5.47 µM. In addition, the spermine attenuation ratio on Glutamate NMDA receptor [3] is 9.57.

Consider `NCCCCc1ccc(CCCCNC(=O)CCN)s1`, for which, on Glutamate NMDA receptor [1], the IC50 came out at 1.19 µM. On Glutamate NMDA receptor [3], the spermine attenuation ratio amounted to 51.4.

Take `NCCCCCCCCNC(=O)CCN`: the IC50 on Glutamate NMDA receptor [1] was determined as 53 µM. The spermine attenuation ratio on Glutamate NMDA receptor [3] worked out at 75.

For the molecule `NCCCCCCCCc1ccc(Cc2ccccc2CN)s1`, the IC50 on Glutamate NMDA receptor [1] worked out at 1.13 µM. Besides, the spermine attenuation ratio at Glutamate NMDA receptor [2] came out at 2.96.

The molecule `N=C(N)NCCCCCCCc1ccc(CCCNC(=N)N)s1` yielded a 50% inhibitory concentration (IC50) on Glutamate NMDA receptor [1] of 0.74 µM. Moreover, on Glutamate NMDA receptor [3], the spermine attenuation ratio worked out at 7.47.

At Glutamate NMDA receptor [1], `NCCCCCCCCCCCCN` gave an IC50 of 7.05 µM. Besides, the spermine attenuation ratio on Glutamate NMDA receptor [3] turned out to be 34.6.
